From publication PMC9543358 (British Journal of Clinical Pharmacology, 2022)
One block for each compound: values may come before it.

Experiments:
albumin in human plasma = conditions: cited from earlier work
HIV = conditions: cited from earlier work
[1] = cited from earlier work
[2] = cited from earlier work; remark: listed apart in the source
[3] = Population pharmacokinetic model of cabotegravir plasma concentrations; assay type: in vivo, human; conditions: for IIV of CL/F / IIV of F1 / IIV of KALA / IIV of KAoral / IIV of V2/F: interindividual variability; for Smoke on CL/F (fractional change of CL/F in current smokers): current smoker
In short: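 Human plasma concentrations (23 926 from 1647 adults, HIV‑1‑infected and uninfected, 16 phase 1–3 studies; oral 10–60 mg, IM 200–800 mg) of the test compound were fitted in NONMEM (FOCE with interaction). The model was two‑compartment with first‑order oral and IM absorption and elimination, with a weight power function (shared exponents) on clearances and volumes. BQL data were handled by likelihood, with IOV on KALA/F1.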

[4] = cited from earlier work; remark: listed apart in the source
[5] = base model, typical subject of 76.6 kg

IIV of CL/F ([3]; base model): 24.9%
IIV of F1 ([3]; base model): 17.2%
IIV of KALA ([3]; base model): 71.4%
IIV of KAoral ([3]; base model): 61.4%
IIV of V2/F ([3]; base model): 22.6%
CL/F, apparent central clearance [3, 5]: 0.16 L/h
KALA, absorption rate constant for LA IM injection [3, 5]: 0.000642 h⁻¹
KAoral, absorption rate constant for oral tablet [3, 5]: 1.12 h⁻¹
race and age as covariates of PK ([3]; covariate evaluation, final model): not significant covariates
BWT on V2/F and V3/F (exponent) ([3]; final model): 0.702
KALA lower in females than males ([3]; final model): 50.9%
KALA lower in subjects with BMI of 32.5 kg/m^2 (90th percentile) than BMI of 20.9 kg/m^2 (10th percentile) ([3]; final model): 28.6%
KAoral, absorption rate constant for oral tablet ([3]; final model): 1.41 h⁻¹
BMI exponent on KALA ([3]; final model, BMI/25.4): −0.766
CL/F, apparent central clearance ([3]; final model, BWT 76.6 kg, not current smoker): 0.151 L/h
Smoke on CL/F (fractional change of CL/F in current smokers) ([3]; final model): 17.4%
Smoke on CL/F (fractional change of CL/F in current smokers) ([3]; final model, listed as cabotegravir): 17.4%
Female on KALA (fractional change) ([3]; final model, female vs male): −50.9%
IIV of CL/F ([3]; final model): 23.3%
IIV of F1 ([3]; final model): 17.4%
IIV of KALA ([3]; final model): 57.9%
IIV of KAoral ([3]; final model): 89.4%
IIV of V2/F ([3]; final model): 20.3%
KALA, absorption rate constant for LA IM injection ([3]; final model, male, unsplit injection, BMI 25.4, needle length 1.5 inch): 0.000733 h⁻¹
NDL exponent on KALA ([3]; final model, needle length/1.5 inch): 0.478
Vd/F ([3]; human, plasma, other: oral tablet and LA IM injection, modelled together, V2/F, apparent central compartment volume of distribution, base model, typical subject of 76.6 kg): 5.5 L
dose proportionality of exposure ([3]; oral 10 to 60 mg, LA 200 to 800 mg): dose proportional
Compound: C[C@H]1CO[C@@H]2Cn3cc(C(=O)NCc4ccc(F)cc4F)c(=O)c(O)c3C(=O)N12 [CAB, Cabotegravir]
binding in human plasma (primarily to albumin) (albumin in human plasma): > 99%
PA‐IC90, in vitro protein‐adjusted concentration resulting in 90% of the maximum inhibition of viral growth (HIV): 0.166 µg/mL
apparent clearance ([1]; following oral dosing): 0.21 L/h
apparent volume of distribution ([1]; following oral dosing): 12.3 L
route of elimination ([1]; hepatic metabolism): hepatic metabolism via UGT1A1 with a minor component by UGT1A9
permeability classification [2]: high permeability
solubility classification [2]: low solubility
BWT on V2/F and V3/F (exponent) ([3]; base model, power function of baseline body weight): 0.675

Compound: C[C@@H]1CCO[C@H]2Cn3cc(C(=O)NCc4ccc(F)cc4F)c(=O)c(O)c3C(=O)N12 [DTG, dolutegravir]
CL/F higher in current smokers [4]: 16%
estimated absolute oral bioavailability higher in females than in males [4]: 21%
